Assay [1] deals with CCRF S-180. Description: Optimal dose towards sarcoma 180 cells, inoculated subcutaneously to the axillary region of ddY mice. In kind it is functional, Mus musculus. In a few lines: (§1)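 Sarcoma 180 cells implanted sc in the axillary region of ddY mice on day 0; compounds given iv on day 1. Tumor volume compared treated versus control (T/C). 50% growth-inhibitory dose calculated from the dose-response curve; optimal dose also recorded.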

The subject of assay [2] is HeLa. Description: In vitro anticellular activity tested against HeLa S3 cells. The format is functional, cell-based. As to conditions: Homo sapiens. In outline: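 HeLa S3 cells seeded on day 0, then exposed to drug for 1 h on day 1; anticellular activity determined by a previously described method.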
For assay [3], the system named is Mus musculus. Description: Effective dose that gave 50% inhibition of tumor growth was calculated towards sarcoma 180 cells which were inoculated subcutaneously to the axillary region of ddY mice. In kind it is functional. Particulars: Mus musculus, 180, sc. In outline: as §1
Assay [4] deals with Mus musculus. Description: In vivo antitumor activity against lymphatic leukemia P388 cells sensitive to mitomycin C (MMC) was measured as maximal increase in life span of the treated mice at optimal dose of 13 mg/kg. In kind it is functional.
The subject of assay [5] is Mus musculus. Description: In vivo antitumor activity against lymphatic leukemia P388 cells resistant to mitomycin C (MMC) was measured as maximal increase in life span of the treated mice at optimal dose of 13 mg/kg. In kind it is functional.
For assay [6], the system named is Mus musculus. Description: In vivo antitumor activity against lymphatic leukemia P388 cells resistant to mitomycin C (MMC) was measured as maximal increase in life span of the treated mice at optimal dose of 9.0 mg/kg. In kind it is functional.
Assay [7] concerns Mus musculus. The assay can be described thus: In vivo antitumor activity against lymphatic leukemia P388 cells resistant to mitomycin C (MMC) was measured as maximal increase in life span of the treated mice at optimal dose of 25 mg/kg. In kind it is functional.
In assay [8] the test system is Mus musculus. The assay can be described thus: In vivo antitumor activity against lymphatic leukemia P388 cells sensitive to mitomycin C (MMC) was measured as maximal increase in life span of the treated mice at optimal dose of 25 mg/kg. The format is functional.
The subject of assay [9] is Mus musculus. The assay can be described thus: In vivo antitumor activity against lymphatic leukemia P388 cells sensitive to mitomycin C (MMC) was measured as maximal increase in life span of the treated mice at optimal dose of 3.1 mg/kg. In kind it is functional.
In assay [10] the test system is Mus musculus. The assay can be described thus: The in vivo antitumor activity against lymphatic leukemia P388 cells resistant to mitomycin C (MMC) in mice was measured as maximal increase in life span of the treated mice at optimal dose of 3.1 mg/kg. The format is functional.
Assay [11] has as its system CCRF S-180. Description: Tumor volume of sarcoma 180 cells which were inoculated […] to the axillary region of ddY mice, after treatment. In kind it is functional, Mus musculus.
The subject of assay [12] is Mus musculus. The assay can be described thus: In vivo antitumor activity against lymphatic leukemia P388 cells resistant to mitomycin C (MMC) was measured as maximal increase in life span of the treated mice at optimal dose of 6.0 mg/kg. The format is functional.
In assay [13] the test system is Mus musculus. The assay can be described thus: In vivo antitumor activity against lymphatic leukemia P388 cells resistant to mitomycin C (MMC) was measured as maximal increase in life span of the treated mice at optimal dose of 1.6 mg/kg. In kind it is functional.
Assay [14] has as its system Mus musculus. The assay can be described thus: In vivo antitumor activity against lymphatic leukemia P388 cells sensitive to mitomycin C (MMC) was measured as maximal increase in life span of the treated mice at optimal dose of 0.78 mg/kg. The format is functional.
Assay [15] relates to Mus musculus. The assay can be described thus: Effective dose that gave 50% inhibition of tumor growth was calculated towards sarcoma 180 cells which were inoculated subcutaneously to the axillary region of ddY mice; 1.9-3.7. In kind it is functional. Particulars: Mus musculus, 180, sc.
In assay [16] the test system is Mus musculus. The assay can be described thus: In vivo antitumor activity against lymphatic leukemia P388 cells sensitive to mitomycin C (MMC) was measured as maximal increase in life span of the treated mice at optimal dose of 1.0-6.0 mg/kg; 38-84. In kind it is functional.
The subject of assay [17] is HeLa. Description: In vitro anticellular activity against HeLa S3 cells; 0.82-1.4. The format is functional, cell-based. As to conditions: Homo sapiens.
Assay [18] has as its system Mus musculus. Description: Optimal dose was calculated towards sarcoma 180 cells which were inoculated subcutaneously to the axillary region of ddY mice; 4.0-6.0. In kind it is functional.
Assay [19] has as its system Mus musculus. The assay can be described thus: Tumor volume was calculated against sarcoma 180 cells which were inoculated subcutaneously to the axillary region of ddY mice; 0.28-0.46.
Assay [20] has as its system HeLa. Description: In vitro anticellular activity against HeLa S3 cells; 0.59-1.1. As to conditions: Homo sapiens. The format is functional, cell-based.
In assay [21] the test system is Mus musculus. The assay can be described thus: In vivo antitumor activity against lymphatic leukemia P388 cells resistant to mitomycin C (MMC) was measured as maximal increase in life span of the treated mice at optimal dose of 1.0-4.0 mg/kg. The format is functional.

A value given as a limit tells only on which side of the number the result lay.

Turning to `CO[C@@]12[C@H](COC(N)=O)C3=C(C(=O)C(CSC4OC(COC(C)=O)C(OC(C)=O)C(OC(C)=O)C4OC(C)=O)=C(N)C3=O)N1C[C@@H]1N[C@@H]12` (stereo not given in full), the OD in the assay with CCRF S-180 [1] turned out to be 25 mg/kg. In the assay on HeLa [2], this compound displayed an IC50 of 1.1 µM. In the assay with Mus musculus [3], the ED50 was 24 mg/kg. Moreover, the ILS at 13 mg/kg in the assay on Mus musculus [4] was 58%; in the assay with Mus musculus [5], over 143%.

In turn, `CO[C@@]12[C@H](COC(N)=O)C3=C(C(=O)C(CSc4nncn4C)=C(N)C3=O)N1C[C@@H]1N[C@@H]12` displayed an ILS at 9 mg/kg in the assay on Mus musculus [6] of over 71%. In the assay on CCRF S-180 [1], this compound gave an OD of 46 mg/kg. Also, the IC50 in the assay on HeLa [2] was 2.5 µM. For the same compound, the ED50 in the assay with Mus musculus [3] is 39 mg/kg.

In the case of `CO[C@@]12[C@H](COC(N)=O)C3=C(C(=O)C(COC(C)C)=C(N)C3=O)N1C[C@@H]1N[C@@H]12`, the increase in life span (ILS) at 25 mg/kg in the assay on Mus musculus [7] is over 97%; with Mus musculus [8], 55%. The same compound showed an OD in the assay with CCRF S-180 [1] of 50 mg/kg. Further, in the assay on HeLa [2], inhibition was half-maximal at 2.5 µM (IC50). Further, the ED50 with Mus musculus [3] was 15 mg/kg.

For the compound `CO[C@@]12[C@H](COC(N)=O)C3=C(C(=O)C(CSc4nccs4)=C(N)C3=O)N1C[C@@H]1N[C@@H]12`, the ILS at 3.1 mg/kg in the assay on Mus musculus [9] was determined as 49%; with Mus musculus [10] it was 26%. In the assay with CCRF S-180 [1], the OD stood at 13 mg/kg. In addition, the IC50 with HeLa [2] turned out to be 1.4 µM. Besides, in the assay with Mus musculus [3], the ED50 was 8.9 mg/kg.

Regarding `C=CCSCC1=C(N)C(=O)C2=C(C1=O)N1C[C@@H]3N[C@@H]3[C@]1(OC)[C@@H]2COC(N)=O`, in the assay on CCRF S-180 [1], the OD came out at 14 mg/kg. Besides, the IC50 in the assay with HeLa [2] came out at 2.3 µM. In the assay with CCRF S-180 [11], this compound came in with a T/C of 0.77 min. In addition, in the assay on Mus musculus [12], the ILS at 6 mg/kg amounted to 33%.

Turning to `CO[C@@]12[C@H](COC(N)=O)C3=C(C(=O)C(CSc4ncccn4)=C(N)C3=O)N1C[C@@H]1N[C@@H]12`, the OD in the assay on CCRF S-180 [1] stood at 13 mg/kg. In the assay on HeLa [2], this compound showed an IC50 of 0.95 µM. Also, the ILS at 1.6 mg/kg in the assay on Mus musculus [13] is over 92%. Besides, the ED50 in the assay on Mus musculus [3] is 8.9 mg/kg. In the assay on Mus musculus [14], this compound showed an ILS at 0.78 mg/kg of 58%.

`CO[C@@]12[C@H](COC(N)=O)C3=C(C(=O)C(C)=C(N)C3=O)N1C[C@@H]1N[C@@H]12` [MITOMYCIN]: in the assay on Mus musculus [15], the ED50 is 3.7 mg/kg. In addition, the increase in lifespan (ILS) with Mus musculus [16] worked out at 84%; in the assay on Mus musculus [21], 23%. For the same compound, the IC50 was determined as 1.4 µM in the assay on HeLa [17] and 1.1 µM in the assay with HeLa [20]. For the same compound, in the assay on Mus musculus [18], the OD was 6 mg/kg. Also, the T/C in the assay on Mus musculus [19] was 0.46.

For orientation: IC50 means the concentration that inhibits the measured activity by half. Broadly, the ED50 is the dose that gives a 50% effect, or the effect in half of the subjects. In general, ILS refers to the gain in survival time of treated over control animals, in per cent.
